Compound activity (PubChem)
NF-kB expr up = NF-kB expression increase, human neuronal cells. NF-kB reporter expression; stronger effect = higher value. fold change at 12.5 µM. hit rate 1.6% among 190,000; in the data active means fold change above about 3.3
STAT3 blocker = STAT3 signaling inhibition; U3A cells, IL-6 STAT3-luciferase reporter, luminescence; host cell line lacks STAT1; inhibition, % at 5.5 µM; hit rate 0.89% among 190,000;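 active means inhibition above the mean inhibition across all screened compounds plus 3 SD, cut at about 44% in these data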;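 further: 0% = DMSO only wells and 100% = 100 µM nifuroxazide control wells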
APP 5'UTR act = APP 5'UTR luciferase reporter activation; SH-SY5Y APP 5'UTR luciferase reporter, luminescence; zero percent = DMSO vehicle wells; activation, % at 2 µM; hit rate 1% among 190,000; AID 1276;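 active means activation above a set limit, based on mean plus 3 SD of controls, cut at about 140% in these data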
STAT1 inh = inhibitors of IFN-gamma induced STAT1 signaling; NIH 3T3 STAT1-luciferase reporter, luminescence; inhibition, % at 5.5 µM; hit rate 0.35% among 200,000;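 active means inhibition above a set limit, the mean inhibition across all tested compounds plus 3 SD, cut at about 34% in these data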;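 further: 0% = IFN-gamma with DMSO and 100% = IFN-gamma with 300 µM nifuroxazide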
STAT3 act = increases IL-6 driven STAT3 reporter signal | U3A cells, IL-6 STAT3-luciferase reporter, luminescence; 100% = signal with IL-6 EC80 alone | activation (% of control), % at 5.6 µM | hit rate 0.91% among 190,000 | AID 871;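 active means activation above the screen-wide mean of compound activation plus 3 SD, cut at about 130% in these data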;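 further: 0% = background luminescence of wells with medium and substrate only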
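System – human U3A cells carrying STAT3-luciferase construct · Probe or stimulus – Interleukin-6, 33 ng/mL · Schedule – compound 1 h, then IL-6 6 h at 37 °C · Signal – luminescence from STAT3-driven luciferase reporter · Evaluation – percent of IL-6-only median luminescence · Benchmarks – IL-6-only high control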
STAT1 activator = increases IFN-gamma driven STAT1 reporter signal; NIH 3T3 STAT1-luciferase reporter, luminescence; 100% = IFN-gamma alone, no compound; activation (% of control), % at 5.5 µM; hit rate 2.6% among 200,000; AID 932;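 active means activation above the screen-wide mean activation plus 3 SD, cut at about 130% in these data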;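 further: raw ratio to IFN-gamma control signal so 100% means no change and 0% no light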
* = called active by the depositor; · = not tested or not shown. Hits are enriched below; roughly 4.9% of the tested compounds scored in any of these assays.

SMILES	NF-kB expr up	STAT3 blocker	APP 5'UTR act	STAT1 inh	STAT3 act	STAT1 activator
Cc1cccc(-c2cc3c(nn2)-c2ccccc2C3=O)c1	6.9*	31.3	·	1.5	78.0	98.6
S=C(NCCc1ccccc1)NC1CC2CCC(C1)N2Cc1ccccc1 (configuration not stated)	2.32	9.1	-9.8	1.5	94.2	96.8
Cc1ccn2c(-c3n[nH]c(=S)n3C)c(C)nc2c1	1.4	-2.4	4.4	-2.8	102.2	102.5
Cc1cnc(NC(=O)CSc2ccccc2)s1	1.79	4.5	24.1	-11.9	101.2	110.9
Cc1nc(SCc2ccc(Cl)c(Cl)c2)ncc1C(=O)O	1.28	5.9	2.6	0.7	96.9	99.2
Cc1cccc2nc(COc3ccc(Cl)c4cccnc34)cn12	1.35	4.4	38.0	-32.5	97.5	129.0*
CCCCCCn1c(NCC)nc2c1c(=O)n(C)c(=O)n2C	0.97	67.3*	-1.9	39.7*	43.2	63.9
NC(=O)c1ccsc1NC(=O)C1CCCN1S(=O)(=O)c1ccc(Cl)cc1 (configuration not stated)	1.63	5.2	2.4	1.1	98.1	99.0
Cc1ccc(NC(=O)c2cc(-c3cccs3)on2)cc1	2.38	18.4	13.4	-33.1	89.7	130.5*
COCc1nnc(NC(=O)c2sc3ccccc3c2Cl)s1	1.74	9.3	11.2	-1.5	94.6	101.4
COc1ccc(NC(=S)NNC(=O)c2cccs2)cc1	1.62	-2.6	42.1	-16.8	103.3	115.1
O=C(/C=C/c1ccnc2ccccc12)c1cccs1	1.02	32.6	182.7*	-4.4	77.9	102.8
O=C(NC1CCCCC1)c1cc2nc3c(c(C(F)(F)F)n2n1)CCCC3	2.43	14.2	50.1	-40.1	90.7	129.9*
Nc1nonc1-c1nc2ccccc2n1Cc1ccc(F)cc1Cl	0.95	-71.6	8.3	-38.3	160.5*	134.7*
Cc1ccc(NC(=O)C2CCCN(c3ncccn3)C2)cc1F (configuration not stated)	3.54*	-11.2	88.5	-53.2	112.0	148.8*
O=[N+]([O-])c1ccc(C2CCCC/C2=N\OCc2cccc(F)c2)c([N+](=O)[O-])c1 (configuration not stated)	1.36	4.5	6.8	1.4	101.2	98.8
Cc1noc(C)c1N=Nc1ccccc1C(=O)O	0.91	2.3	16.7	-1.2	103.4	101.5
Oc1ccc(N2CCN(C(=S)NCCc3ccccc3)CC2)cc1	4.74*	13.7	-0.6	14.8	97.9	86.7
CC(=O)Nc1ccccc1OCC(=O)c1ccc2c(c1)OCO2	1.36	-0.5	123.2	-38.2	104.6	134.7*
CC1CCN(CC(=O)N2c3ccccc3CCc3ccccc32)CC1	0.93	6.9	5.5	0.0	93.7	100.0
c1coc(-c2nnc(NC3=NCCC3)o2)c1	2.2	-8.1	55.3	-31.8	110.2	129.4*
CCN(CC(=O)NCc1cccs1)C(=O)CCc1c[nH]c2ccccc12	1.01	11.1	-2.2	5.4	95.3	94.9
CCN(C(=O)Cn1c(=O)n(-c2cc(OC)c(OC)c(OC)c2)c(=O)c2ccccc21)c1cccc(C)c1	1.69	15.5	-3.8	3.2	96.1	96.4
COC(=O)CN1CCN(C(=O)c2ccc(F)cc2)c2ccccc2C1	1	-20.0	20.6	-3.0	118.2	102.8
CCOc1ccc(-c2cc(C(=O)OC)[nH]n2)cc1	2.68	0.7	58.5	-43.8	99.9	141.8*
SMILES	NF-kB expr up	STAT3 blocker	APP 5'UTR act	STAT1 inh	STAT3 act	STAT1 activator
COc1cccc(NC(=O)COc2ccccc2C(N)=O)c1	3.07	11.0	87.0	-43.2	92.6	134.4*
COc1ccc(C(=O)C(OC(=O)c2ccccc2)c2ccccc2)cc1 (configuration not stated)	1.51	-22.4	42.2	-35.7	124.8	132.6*
COc1ccc(C(=O)COC(=O)c2ccc(N(C)C)cc2)cc1	1.06	6.9	12.5	-15.6	97.9	112.8
O=C(CN1CCNC(=O)C1)NCCc1ccc(Cl)cc1Cl	0.79	2.8	38.5	-16.8	102.6	113.0
CCOC(=O)C1(C/C(C)=N/NC(N)=O)CC(C)OC1=O (configuration not stated)	1.42	7.1	6.2	11.8	96.4	89.7
Cc1cc(C(=O)CN2CCC(C)CC2)c(C)n1-c1ccccc1F	0.31	29.9	131.8	-38.9	71.5	135.4*
O=C(Nc1cnc2ccccn2c1=O)c1ccc(Cl)cc1	2.39	-8.0	18.7	-33.3	109.3	130.0*
COc1ccc2oc(C(=O)C3CC3)c(N)c2c1	2.63	5.4	83.2	-43.9	103.0	140.0*
COc1cc(/C=C/C(=O)c2ccc(O)cc2)ccc1OCC#N	3.72*	16.8	-14.7	8.4	88.6	92.6
O=C1c2ccccc2C(=O)N1CCc1c[nH]c2ccc(O)cc12	1.87	29.5	13.6	-37.3	77.3	132.3*
Cc1ccc(-n2c(C)nc3c(cnn3-c3ccccc3Cl)c2=O)cc1C	0.58	15.0	1.9	11.2	91.7	89.8
COc1cc(/C=N/Nc2nc(C)cc(=O)[nH]2)ccc1OC(=O)c1cccnc1	1.06	1.7	2.4	-8.0	99.7	106.0
O=[N+]([O-])c1cc(-c2ccc(C(=S)N3CCOCC3)o2)ccc1Cl	1.79	1.3	16.2	5.9	110.3	94.0
O=c1oc2ccccc2cc1-c1cn2cccnc2n1	2.59	32.6	54.9	-44.2	76.9	140.1*
Cc1ccc2sc(-c3ccc(NC(=O)c4cc(-n5cnnc5)ccc4Cl)cc3)nc2c1	1.05	20.4	156.0*	-44.8	89.1	148.6*
CC1CN(C(=S)SCCN2C(=O)CCC2=O)CC(C)O1 (configuration not stated)	1.05	5.8	-14.0	-6.6	97.0	104.3
[O-]/C(=C(\C(=S)Nc1ccc(SC(F)F)cc1)[n+]1ccccc1)c1ccc(Cl)cc1Cl	4.7*	16.5	3.0	0.6	87.6	98.4
Cc1ccc(OCc2nc(-c3ccccn3)n[nH]2)cc1	13*	-2.2	25.9	9.4	105.8	91.3
COc1ccc(NC(=O)Nc2cc(C)ccc2F)cc1OC	1.6	-0.5	25.9	-18.3	103.8	116.7
Cc1ccc(-n2nc(C)c3c2OC(N)=C(C#N)C3c2ccncc2)cc1 (configuration not stated)	1.15	-24.8	13.7	11.5	125.0	89.5
CC1=CC2=NC(=O)CC(C)(C(=O)N(CC(=O)NC3CCCC3)c3cc(C)cc(C)c3)N2C=C1 (configuration not stated)	1.23	5.6	11.6	-1.0	98.6	100.6
Cc1ccc(C(=O)Nc2ccc(S(=O)(=O)N3CCOCC3)cc2)cc1	1.57	6.3	1.3	9.8	96.5	91.3
O=C(NCc1cccs1)c1cc(-c2cccs2)on1	2.34	1.5	75.5	-41.7	99.4	137.8*
CSc1ccc(N2C(=O)NC3(CCCCC3)C2=O)cc1	1.53	3.2	2.8	-23.4	101.0	121.7
Cc1ccc(C)c(NC(=O)CN(C)C(=O)COc2ncnc3sccc23)c1	1.02	-7.1	-8.7	-6.0	106.0	105.4
